Several values for one entry are separate records, joined by “and”; a condition that tells them apart may be missing. Equal values may be shown once.
Test system: U2OS
Assay: Multiplex assay against U2OS
Type: toxicity, cell-based
Details: human
Summary of the method: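 Per cents of healthy-nucleus cells form the tubulin, mitochondrial-mass and membrane-permeability phenotype values. Live cells were stained at seeding with Hoechst33342, BioTracker Green Microtubule Cytoskeleton Dye, MitoTracker Red and Annexin V Alexa Fluor 680. After compound addition they were imaged on a CQ1 microscope at 37°C and 5% CO2, and CellPathfinder machine-learning gating split them into Hoechst high-intensity objects or normal cells, normal cells into healthy, pyknosed or fragmented nuclei, and pyknosed cells into mitotic or apoptotic.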

[1] = 12 h, 1 µM, compound concentration 1 uM
[2] = 12 h, 10 µM, compound concentration 10 uM
[3] = 24 h, 1 µM, compound concentration 1 uM
[4] = 24 h, 10 µM, compound concentration 10 uM
[5] = 48 h, 1 µM, compound concentration 1 uM
[6] = 48 h, 10 µM, compound concentration 10 uM

Question: How did the “Population Apoptotic (%)” value [1] turn out when `COc1c(Nc2ccc(S(C)(=O)=O)nc2C)ncnc1OC1CCN(C(=O)OC(C)C)CC1` [ADP-597] was run?
Answer: The value was 82% and 75%.

Question: And the “Population Fragmented Nuclei (%)” value [1]?
Answer: Its value is 23% and 13%.

Question: What about the “Population Healthy Nuclei (%)” value [1] of the same compound?
Answer: Its value is 68% and 78%.

Question: And the “Population Hoechst High Intensity Objects (%)” value [1]?
Answer: The value was 2% and 3%.

Question: And the “Population Membrane Permeable-Phenotype (%)” value [1]?
Answer: The value was 7% and 11%.

Question: What about the “Population Mitochondria Different-Phenotype (%)” value [1] of the same compound?
Answer: The value was 1%.

Question: And the “Population Mitotic Cells (%)” value [1]?
Answer: The value was 17% and 25%.

Question: And the “Population Normal (%)” value [1]?
Answer: Its value is 97% and 96%.

Question: What about the “Population Pyknosed Nuclei (%)” value [1] of the same compound?
Answer: The value was 8%.

Question: And the “Population Tubulin-Different-Phenotype (%)” value [1]?
Answer: The value was 5% and 2%.

Question: And the “Total Cell Count” value [1]?
Answer: The value was 208 and 95.

Question: And the “Population Apoptotic (%)” value [2]?
Answer: Its value is 93% and 85%.

Question: And the “Population Fragmented Nuclei (%)” value [2]?
Answer: The value was 27% and 10%.

Question: And the “Population Healthy Nuclei (%)” value [2]?
Answer: Its value is 60% and 77%.

Question: What about the “Population Hoechst High Intensity Objects (%)” value [2] of the same compound?
Answer: The value was 8% and 4%.

Question: What about the “Population Membrane Permeable-Phenotype (%)” value [2] of the same compound?
Answer: The value was 7%.

Question: And the “Population Mitochondria Different-Phenotype (%)” value [2]?
Answer: The value was 2% and 3%.

Question: And the “Population Mitotic Cells (%)” value [2]?
Answer: The value was 6% and 14%.

Question: What about the “Population Normal (%)” value [2] of the same compound?
Answer: The value was 91% and 95%.

Question: What about the “Population Pyknosed Nuclei (%)” value [2] of the same compound?
Answer: Its value is 11%.

Question: And the “Population Tubulin-Different-Phenotype (%)” value [2]?
Answer: The value was 4% and 1%.

Question: What about the “Total Cell Count” value [2] of the same compound?
Answer: The value was 266 and 128.

Question: And the “Population Apoptotic (%)” value [3]?
Answer: Its value is 88% and 80%.

Question: And the “Population Fragmented Nuclei (%)” value [3]?
Answer: Its value is 24% and 12%.

Question: And the “Population Healthy Nuclei (%)” value [3]?
Answer: The value was 67% and 79%.

Question: And the “Population Hoechst High Intensity Objects (%)” value [3]?
Answer: Its value is 3%.

Question: What about the “Population Membrane Permeable-Phenotype (%)” value [3] of the same compound?
Answer: Its value is 7% and 8%.

Question: And the “Population Mitochondria Different-Phenotype (%)” value [3]?
Answer: Its value is 3%.

Question: And the “Population Mitotic Cells (%)” value [3]?
Answer: Its value is 11% and 20%.

Question: And the “Population Normal (%)” value [3]?
Answer: The value was 96%.

Question: And the “Population Pyknosed Nuclei (%)” value [3]?
Answer: Its value is 7% and 8%.

Question: What about the “Population Tubulin-Different-Phenotype (%)” value [3] of the same compound?
Answer: The value was 3% and 5%.

Question: What about the “Total Cell Count” value [3] of the same compound?
Answer: The value was 239 and 129.

Question: What about the “Population Apoptotic (%)” value [4] of the same compound?
Answer: The value was 88% and 83%.

Question: And the “Population Fragmented Nuclei (%)” value [4]?
Answer: The value was 30% and 11%.

Question: What about the “Population Healthy Nuclei (%)” value [4] of the same compound?
Answer: The value was 61% and 80%.

Question: And the “Population Hoechst High Intensity Objects (%)” value [4]?
Answer: Its value is 6% and 5%.

Question: What about the “Population Membrane Permeable-Phenotype (%)” value [4] of the same compound?
Answer: The value was 8% and 6%.

Question: What about the “Population Mitochondria Different-Phenotype (%)” value [4] of the same compound?
Answer: The value was 2% and 4%.

Question: What about the “Population Mitotic Cells (%)” value [4] of the same compound?
Answer: Its value is 12% and 16%.

Question: What about the “Population Normal (%)” value [4] of the same compound?
Answer: Its value is 93% and 94%.

Question: And the “Population Pyknosed Nuclei (%)” value [4]?
Answer: The value was 8%.

Question: And the “Population Tubulin-Different-Phenotype (%)” value [4]?
Answer: Its value is 4% and 1%.

Question: What about the “Total Cell Count” value [4] of the same compound?
Answer: The value was 305 and 155.

Question: And the “Population Apoptotic (%)” value [5]?
Answer: Its value is 80% and 81%.

Question: What about the “Population Fragmented Nuclei (%)” value [5] of the same compound?
Answer: Its value is 19% and 20%.

Question: And the “Population Healthy Nuclei (%)” value [5]?
Answer: Its value is 72% and 67%.

Question: What about the “Population Hoechst High Intensity Objects (%)” value [5] of the same compound?
Answer: The value was 2%.

Question: And the “Population Membrane Permeable-Phenotype (%)” value [5]?
Answer: Its value is 6% and 5%.

Question: And the “Population Mitochondria Different-Phenotype (%)” value [5]?
Answer: The value was 5% and 4%.

Question: And the “Population Mitotic Cells (%)” value [5]?
Answer: The value was 19% and 18%.

Question: And the “Population Normal (%)” value [5]?
Answer: Its value is 97%.

Question: And the “Population Pyknosed Nuclei (%)” value [5]?
Answer: The value was 7% and 12%.

Question: What about the “Population Tubulin-Different-Phenotype (%)” value [5] of the same compound?
Answer: The value was 2%.

Question: And the “Total Cell Count” value [5]?
Answer: Its value is 339 and 185.

Question: And the “Population Apoptotic (%)” value [6]?
Answer: The value was 79% and 92%.

Question: What about the “Population Fragmented Nuclei (%)” value [6] of the same compound?
Answer: The value was 24% and 10%.

Question: What about the “Population Healthy Nuclei (%)” value [6] of the same compound?
Answer: The value was 62% and 77%.

Question: What about the “Population Hoechst High Intensity Objects (%)” value [6] of the same compound?
Answer: The value was 6% and 3%.

Question: And the “Population Membrane Permeable-Phenotype (%)” value [6]?
Answer: Its value is 6% and 4%.

Question: What about the “Population Mitochondria Different-Phenotype (%)” value [6] of the same compound?
Answer: The value was 4% and 0%.

Question: What about the “Population Mitotic Cells (%)” value [6] of the same compound?
Answer: Its value is 20% and 8%.

Question: What about the “Population Normal (%)” value [6] of the same compound?
Answer: Its value is 93% and 96%.

Question: And the “Population Pyknosed Nuclei (%)” value [6]?
Answer: Its value is 13% and 11%.

Question: What about the “Population Tubulin-Different-Phenotype (%)” value [6] of the same compound?
Answer: Its value is 2%.

Question: And the “Total Cell Count” value [6]?
Answer: The value was 356 and 223.

Question: Which results are given for `CC(C)(O)c1cnc(N2C[C@@]3(CCC[C@](C)(Cn4cnc5ccc(C#N)cc54)C3)OC2=O)cn1` [GSK2798745]?
Answer: Population Apoptotic (%) [1]: 63.64% and 30.77%; Population Fragmented Nuclei (%) [1]: 3.45% and 3.94%; Population Healthy Nuclei (%) [1]: 87.8% and 85.83%; Population Hoechst High Intensity Objects (%) [1]: 0%; Population Membrane Permeable-Phenotype (%) [1]: 0.6% and 4.59%; Population Mitochondria Different-Phenotype (%) [1]: 0.3% and 10.09%; Population Mitotic Cells (%) [1]: 36.36% and 69.23%; Population Normal (%) [1]: 100%; Population Pyknosed Nuclei (%) [1]: 8.75% and 10.24%; Population Tubulin-Different-Phenotype (%) [1]: 1.51% and 0%; Total Cell Count [1]: 377 and 127; Population Apoptotic (%) [2]: 39.02% and 48.39%; Population Fragmented Nuclei (%) [2]: 1.62% and 2.98%; Population Healthy Nuclei (%) [2]: 87.33% and 78.57%; Population Hoechst High Intensity Objects (%) [2]: 0%; Population Membrane Permeable-Phenotype (%) [2]: 2.16% and 6.06%; Population Mitotic Cells (%) [2]: 60.98% and 51.61%; Population Normal (%) [2]: 100%; Population Pyknosed Nuclei (%) [2]: 11.05% and 18.45%; Population Tubulin-Different-Phenotype (%) [2]: 3.7% and 1.52%; Total Cell Count [2]: 371 and 168; Population Apoptotic (%) [3]: 40.48% and 23.53%; Population Fragmented Nuclei (%) [3]: 1.65% and 5.56%; Population Healthy Nuclei (%) [3]: 89.67% and 83.95%; Population Hoechst High Intensity Objects (%) [3]: 0%; Population Membrane Permeable-Phenotype (%) [3]: 0.23% and 2.94%; Population Mitochondria Different-Phenotype (%) [3]: 0.23% and 2.94%; Population Mitotic Cells (%) [3]: 59.52% and 76.47%; Population Normal (%) [3]: 100%; Population Pyknosed Nuclei (%) [3]: 8.68% and 10.49%; Population Tubulin-Different-Phenotype (%) [3]: 0.69% and 0%; Total Cell Count [3]: 484 and 162; Population Apoptotic (%) [4]: 44% and 37.5%; Population Fragmented Nuclei (%) [4]: 1.39% and 4.31%; Population Healthy Nuclei (%) [4]: 88.71% and 84.21%; Population Hoechst High Intensity Objects (%) [4]: 0.2% and 0%; Population Membrane Permeable-Phenotype (%) [4]: 1.34% and 6.25%; Population Mitochondria Different-Phenotype (%) [4]: 0.67% and 8.52%; Population Mitotic Cells (%) [4]: 56% and 62.5%; Population Normal (%) [4]: 99.8% and 100%; Population Pyknosed Nuclei (%) [4]: 9.9% and 11.48%; Population Tubulin-Different-Phenotype (%) [4]: 3.12% and 1.7%; Total Cell Count [4]: 506 and 209; Population Apoptotic (%) [5]: 34.95% and 33.33%; Population Fragmented Nuclei (%) [5]: 3.43% and 2.22%; Population Healthy Nuclei (%) [5]: 85.16% and 84.44%; Population Hoechst High Intensity Objects (%) [5]: 0%; Population Membrane Permeable-Phenotype (%) [5]: 1.17% and 3.07%; Population Mitochondria Different-Phenotype (%) [5]: 0.13% and 4.82%; Population Mitotic Cells (%) [5]: 65.05% and 66.67%; Population Normal (%) [5]: 100%; Population Pyknosed Nuclei (%) [5]: 11.41% and 13.33%; Population Tubulin-Different-Phenotype (%) [5]: 0.52% and 1.32%; Population Apoptotic (%) [6]: 52.17% and 44.9%; Population Fragmented Nuclei (%) [6]: 2.1% and 0.91%; Population Healthy Nuclei (%) [6]: 87.73% and 84.29%; Population Hoechst High Intensity Objects (%) [6]: 0%; Population Membrane Permeable-Phenotype (%) [6]: 1.26% and 1.79%; Population Mitochondria Different-Phenotype (%) [6]: 0.5% and 9.68%; Population Mitotic Cells (%) [6]: 47.83% and 55.1%; Population Normal (%) [6]: 100%; Population Pyknosed Nuclei (%) [6]: 10.17% and 14.8%; Population Tubulin-Different-Phenotype (%) [6]: 3.65% and 0.36%; Total Cell Count [6]: 905 and 331

Source: ChEMBL document CHEMBL5724801, “EUbOPEN Chemogenomics Library - Multiplex” (2024)
